Test results reported in ChEMBL document CHEMBL4038284, “Synthesis of novel quinoline-based 4,5-dihydro-1H-pyrazoles as potential anticancer, antifungal, antibacterial and antiprotozoal agents” (Eur J Med Chem, 2017).
≈ marks a conversion by molar mass, not a printed value. Calls of active or inactive are those of the source. The rule behind the calls is not given here.

Columns and labels:
DU-145 = assay: Growth inhibition of human DU145 cells at 10 uM incubated for 48 hrs by sulforhodamine B assay; type: functional, cell-based
How it was run: (§1)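 NCI 60-cell-line screen at a single 10 µM dose. Cells in RPMI-1640 with 5% FBS and 2 mM L-glutamine, pre-incubated 24 h, then treated for 48 h at 37 °C. TCA fixation, sulforhodamine B staining, absorbance at 515 nm. Percentage growth calculated against time-zero and untreated controls.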

Pseudomonas aeruginosa = assay: Antibacterial activity against Pseudomonas aeruginosa ATCC 27853 after 24 hrs by resazurin dye based microdilution assay; type: functional; conditions: ATCC 27853, 24 h
How it was run: (§2)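 MIC taken as the lowest concentration giving visible inhibition and/or by resazurin (1 mg/mL). Gentamicin was the control. Run in duplicate, repeated at least three times.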

M14 = assay: Growth inhibition of human M14 cells at 10 uM incubated for 48 hrs by sulforhodamine B assay; type: functional, cell-based
How it was run: (§3)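 NCI 60-line panel, single 10 μM dose. Cells were grown in RPMI-1640 with 5% FBS and 2 mM L-glutamine and pre-incubated 24 h before compound addition (DMSO stock). Exposure was 48 h at 37 °C, 5% CO2. Cells were fixed with cold TCA (10% final), stained with 0.4% SRB, bound dye dissolved in 10 mM Tris base, A515 read. Growth was taken relative to time-zero and untreated control plates.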

A498 = assay: Growth inhibition of human A498 cells at 10 uM incubated for 48 hrs by sulforhodamine B assay; type: functional, cell-based; how it was run: as §1
UACC-62 = assay: Growth inhibition of human UACC62 cells at 10 uM incubated for 48 hrs by sulforhodamine B assay; type: functional, cell-based
How it was run: (§4)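 NCI-60 single-dose screen at 10 µM for 48 h. Cells were grown in RPMI-1640 with 5% FBS and 2 mM L-glutamine and preincubated 24 h before compound. Time-zero plates were TCA-fixed at compound addition. After exposure, cells were TCA-fixed, stained with SRB and read at 515 nm. Percentage growth was calculated against time-zero and untreated-control absorbances.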

Malme-3M = assay: Growth inhibition of human MALME-3M cells at 10 uM incubated for 48 hrs by sulforhodamine B assay; type: functional, cell-based; how it was run: as §3
Staphylococcus aureus [1] = assay: Antibacterial activity against vancomycin-intermediate Staphylococcus aureus after 24 hrs by resazurin dye based microdilution assay; type: functional; how it was run: as §2
Klebsiella pneumoniae = assay: Antibacterial activity against carbapenemase positive Klebsiella pneumoniae BAA 1705 after 24 hrs by resazurin dye based microdilution assay; type: functional; conditions: BAA 1705, 24 h; how it was run: as §2
Cryptococcus neoformans [2] = assay: Antifungal activity against Cryptococcus neoformans ATCC 32264 incubated for 48 hrs under dark condition by broth microdilution method; type: functional; conditions: ATCC 32264, 48 h
How it was run: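 CLSI M27-A3 broth microdilution in RPMI-1640, DMSO ≤1%, compounds at 250-0.98 µg/mL final. Inoculum 1-5 × 10^3 CFU/mL. Incubated 48 h at 30 °C in a moist dark chamber, read at OD405. MIC80 and MIC50 taken from % inhibition dose-response curves (mean ± SEM, triplicate). Amphotericin B was the positive control.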

Plasmodium falciparum = assay: Antiplasmodial activity against chloroquine-sensitive Plasmodium falciparum 3D7 assessed as reduction in parasitic LDH activity after 48 hrs by Malstat reagent based […] method; type: functional; conditions: 3D7, 48 h
How it was run: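 Unsynchronized P. falciparum 3D7 at 0.5% parasitemia and 1% hematocrit in RPMI with 3% Albumax II. Exposed to 100, 25, 6.25 and 1.56 µg/mL for 48 h at 37 °C under 90% N2/5% CO2/5% O2. After three freeze-thaw cycles, LDH measured with Malstat and NBT/PES, 1 h in the dark, read at 650 nm. IC50 by Probit; triplicate, ≥2 experiments.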

Cryptococcus neoformans [3] = assay: Growth inhibition of Cryptococcus neoformans ATCC 32264 at 125 ug/ml incubated for 48 hrs under dark condition by broth microdilution method relative to control; type: functional; conditions: ATCC 32264, 48 h, read-out: GI
How it was run: (§5)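 CLSI M27-A3 broth microdilution in RPMI-1640, DMSO ≤1%. Inoculum 1-5 × 10^3 CFU/mL. Incubated 48 h at 30 °C, dark. % inhibition = 100 − (OD405 test − sterility control)/(OD405 growth control − sterility control), with growth and sterility control wells. Triplicate.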

Cryptococcus neoformans [4] = assay: Growth inhibition of Cryptococcus neoformans ATCC 32264 at 3.4 ug/ml incubated for 48 hrs under dark condition by broth microdilution method relative to control; type: functional; conditions: ATCC 32264, 48 h, read-out: GI
Staphylococcus aureus [5] = assay: Antibacterial activity against methicillin-resistant Staphylococcus aureus ATCC 43300 after 24 hrs by resazurin dye based microdilution assay; type: functional; conditions: ATCC 43300, 24 h
How it was run: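 Broth microdilution in Mueller Hinton broth, inoculum 5 × 10^5 – 8 × 10^5. Compound stocks diluted in MHB with 5% DMSO and 0.1% Tween 80. Incubation 24 h at 35-37 °C. MIC is the lowest concentration with visible growth inhibition and/or by resazurin (1 mg/mL) read-out. Gentamicin as control. Run in duplicate, replicated at least three times.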

OVCAR-4 = assay: Growth inhibition of human OVCAR4 cells at 10 uM incubated for 48 hrs by sulforhodamine B assay; type: functional, cell-based; how it was run: as §3
MDA-MB-231 = assay: Growth inhibition of human MDA-MB-231 cells at 10 uM incubated for 48 hrs by sulforhodamine B assay; type: functional, cell-based; how it was run: as §3
Neisseria gonorrhoeae = assay: Antibacterial activity against beta lactamase positive Neisseria gonorrhoeae ATCC 31426 by oxidase test; type: functional
How it was run: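 Agar dilution MIC on GC agar with 1% isovitalex containing increasing compound concentrations. Plates inoculated with about 1×10^4 CFU (5 µL). MIC is the lowest concentration that inhibited growth, with growth confirmed by oxidase test. Run in duplicate, repeated at least three times.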

Cryptococcus neoformans [6] = assay: Growth inhibition of Cryptococcus neoformans ATCC 32264 at 62.5 ug/ml incubated for 48 hrs under dark condition by broth microdilution method relative to control; type: functional; conditions: ATCC 32264, 48 h, read-out: GI; how it was run: as §5
TK-10 = assay: Growth inhibition of human TK10 cells at 10 uM incubated for 48 hrs by sulforhodamine B assay; type: functional, cell-based; how it was run: as §4
Cryptococcus neoformans [7] = assay: Growth inhibition of Cryptococcus neoformans ATCC 32264 at 31.25 ug/ml incubated for 48 hrs under dark condition by broth microdilution method relative to control; type: functional; conditions: ATCC 32264, 48 h, read-out: GI; how it was run: as §5
Cryptococcus neoformans [8] = assay: Growth inhibition of Cryptococcus neoformans ATCC 32264 at 250 ug/ml incubated for 48 hrs under dark condition by broth microdilution method relative to control; type: functional; conditions: ATCC 32264, 48 h, read-out: GI; how it was run: as §5
SR = assay: Growth inhibition of human SR cells at 10 uM incubated for 48 hrs by sulforhodamine B assay; type: functional, cell-based; how it was run: as §4
MDA-MB-435 = assay: Growth inhibition of human MDA-MB-435 cells at 10 uM incubated for 48 hrs by sulforhodamine B assay; type: functional, cell-based; how it was run: as §3
KM12 = assay: Growth inhibition of human KM12 cells at 10 uM incubated for 48 hrs by sulforhodamine B assay; type: functional, cell-based; how it was run: as §3
Candida albicans = assay: Growth inhibition of Candida albicans ATCC 10231 at 7.8 ug/ml incubated for 48 hrs under dark condition by broth microdilution method relative to control; type: functional; conditions: ATCC 10231, 48 h, read-out: GI; how it was run: as §5
SF-539 = assay: Growth inhibition of human SF539 cells at 10 uM incubated for 48 hrs by sulforhodamine B assay; type: functional, cell-based; how it was run: as §3

**Q.** Which results are given for Clc1ccc(C2=NN(c3ccc(Cl)cc3)C(c3cccc(Nc4ccnc5cc(Cl)ccc45)c3)C2)cc1 (configuration not stated)?
**A.** growth inhibition (GI) (DU-145): inactive; MIC (Pseudomonas aeruginosa): > 1000 µg/mL; growth inhibition (GI) (M14): inactive; growth inhibition (GI) (A498): inactive; growth inhibition (GI) (UACC-62): inactive; growth inhibition (GI) (Malme-3M): inactive; MIC (Staphylococcus aureus [1]): > 1000 µg/mL; MIC (Klebsiella pneumoniae): > 1000 µg/mL; MIC50 (Cryptococcus neoformans [2]): 250 µg/mL (≈ 460 µM); MIC80 (Cryptococcus neoformans [2]): ≥ 250 µg/mL; EC50 (Plasmodium falciparum): 10.3 µg/mL (≈ 18.9 µM); inhibition of growth at 125 µg/mL (Cryptococcus neoformans [3]): 46%; inhibition of growth at 3.4 µg/mL (Cryptococcus neoformans [4]): 17.4%; MIC (Staphylococcus aureus [5]): > 1000 µg/mL; growth inhibition (GI) (OVCAR-4): inactive; growth inhibition (GI) (MDA-MB-231): inactive; MIC (Neisseria gonorrhoeae): > 1000 µg/mL; inhibition of growth at 62.5 µg/mL (Cryptococcus neoformans [6]): 25.8%; growth inhibition (GI) (TK-10): inactive; inhibition of growth at 31.25 µg/mL (Cryptococcus neoformans [7]): 24.3%; inhibition of growth at 250 µg/mL (Cryptococcus neoformans [8]): 53%; growth inhibition (GI) (SR): inactive; growth inhibition (GI) (MDA-MB-435): inactive; growth inhibition (GI) (KM12): inactive; inhibition of growth at 7.8 µg/mL (Candida albicans): 2.96%; growth inhibition (GI) (SF-539): inactive

**Q.** Which results are given for COc1cc(C(=O)/C=C/c2cccc(Nc3ccnc4cc(Cl)ccc34)c2)cc(OC)c1OC?
**A.** growth inhibition (GI) (DU-145): Active; MIC (Pseudomonas aeruginosa): > 1000 µg/mL; growth inhibition (GI) (M14): Active; growth inhibition (GI) (A498): Active; growth inhibition (GI) (UACC-62): Active; growth inhibition (GI) (Malme-3M): Active; MIC (Staphylococcus aureus [1]): > 1000 µg/mL; MIC (Klebsiella pneumoniae): > 1000 µg/mL; MIC50 (Cryptococcus neoformans [2]): ≥ 250 µg/mL; MIC80 (Cryptococcus neoformans [2]): ≥ 250 µg/mL; EC50 (Plasmodium falciparum): 14.1 µg/mL (≈ 29.7 µM); inhibition of growth at 125 µg/mL (Cryptococcus neoformans [3]): 6.74%; inhibition of growth at 3.4 µg/mL (Cryptococcus neoformans [4]): 0%; MIC (Staphylococcus aureus [5]): > 1000 µg/mL; growth inhibition (GI) (OVCAR-4): Active; growth inhibition (GI) (MDA-MB-231): Active; MIC (Neisseria gonorrhoeae): > 1000 µg/mL; inhibition of growth at 62.5 µg/mL (Cryptococcus neoformans [6]): 6.09%; growth inhibition (GI) (TK-10): Active; inhibition of growth at 31.25 µg/mL (Cryptococcus neoformans [7]): 3.63%; inhibition of growth at 250 µg/mL (Cryptococcus neoformans [8]): 7.12%; growth inhibition (GI) (SR): Active; growth inhibition (GI) (MDA-MB-435): Active; growth inhibition (GI) (KM12): Active; inhibition of growth at 7.8 µg/mL (Candida albicans): 2.51%; growth inhibition (GI) (SF-539): Active
